Experimental data as given in ChEMBL document CHEMBL4251617, “Synthesis and anticancer activity of novel water soluble benzimidazole carbamates” (Eur J Med Chem, 2018).
The source made the active and inactive calls. The calls are words filed in the database; no cut-off is given here.

How the values were obtained:
[1] = Cytotoxicity against human PC3MLN4 cells assessed as reduction in cell viability after 48 hrs by cyquant reagent based fluorescence spectrometric assay; assay type: functional
Summary of the method: (§1)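 3 X 10^5 cells per well seeded overnight, then exposed 48 hr. Cells harvested, washed, frozen at -80 °C overnight, thawed, and CyQuant reagent added with fluorescence read at 485 nm. Survival as % of vehicle-treated cells. EC50 (50% survival reduction) by median-dose effect analysis.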

[2] = system: PC-3M; test: Cytotoxicity against human PC3M cells assessed as reduction in cell viability after 48 hrs by cyquant reagent based fluorescence spectrometric assay; assay type: functional; summary of the method: as §1
[3] = Selectivity ratio of EC50 for cytotoxicity against human PC3M cells to EC50 for cytotoxicity against human PC3MLN4 cells; assay type: functional
[4] = Cytotoxicity against human PC3MLN4 cells assessed as cell viability at 10 uM after 72 hrs by MTT assay relative to control; assay type: functional; conditions: read-out: Activity
[5] = Cytotoxicity against human PC3MLN4 cells assessed as cell viability at 1 uM after 72 hrs by MTT assay relative to control; assay type: functional; conditions: read-out: Activity
[6] = system: PC-3; test: Cytotoxicity against human PC3 cells assessed as cell viability at 10 uM after 72 hrs by MTT assay relative to control; assay type: functional; conditions: PC-3, 72 h, read-out: Activity
[7] = system: PC-3; test: Cytotoxicity against human PC3 cells assessed as cell viability at 1 uM after 72 hrs by MTT assay relative to control; assay type: functional; conditions: PC-3, 72 h, read-out: Activity
[8] = system: A549; test: Cytotoxicity against human A549 cells assessed as cell viability at 10 uM after 72 hrs by MTT assay relative to control; assay type: functional; conditions: A549, 72 h, read-out: Activity
[9] = system: A549; test: Cytotoxicity against human A549 cells assessed as cell viability at 1 uM after 72 hrs by MTT assay relative to control; assay type: functional; conditions: A549, 72 h, read-out: Activity
[10] = system: NCI-H157; test: Cytotoxicity against human NCI-H157 cells assessed as reduction in cell viability after 72 hrs by MTT assay; assay type: functional, cell-based; conditions: NCI-H157, 72 h
Summary of the method: (§2)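 Cells seeded per well at 5 X 10^3 (PC3MLN4, A549, Calu1, H157, A549-TR), 6 X 10^3 (PC3) or 8 X 10^3 (SKOV3). SKOV3 grown in McCoy's 5A, others in RPMI-1640, 10% FBS. Next day 2X drug added, 3.2 nM-50 µM five-fold dilutions, 72 hr.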

[11] = system: Calu-1; test: Cytotoxicity against human Calu1 cells assessed as reduction in cell viability after 72 hrs by MTT assay; assay type: functional, cell-based; conditions: Calu-1, 72 h; summary of the method: as §2
[12] = system: A549; test: Cytotoxicity against human A549 cells assessed as reduction in cell viability after 72 hrs by MTT assay; assay type: functional, cell-based; conditions: A549, 72 h; summary of the method: as §2
[13] = system: PC-3; test: Cytotoxicity against human PC3 cells assessed as reduction in cell viability after 72 hrs by MTT assay; assay type: functional, cell-based; conditions: PC-3, 72 h; summary of the method: as §2
[14] = Cytotoxicity against human PC3MLN4 cells assessed as reduction in cell viability after 72 hrs by MTT assay; assay type: functional, cell-based; summary of the method: as §2
[15] = system: SK-OV-3; test: Cytotoxicity against human SKOV3 cells assessed as reduction in cell viability after 72 hrs by MTT assay; assay type: functional, cell-based; conditions: SK-OV-3, 72 h; summary of the method: as §2
[16] = system: A549/TR; test: Cytotoxicity against human A549/TR cells assessed as reduction in cell viability after 72 hrs by MTT assay; assay type: functional, cell-based; summary of the method: as §2
[17] = species on record: Homo sapiens; test: Cell cycle arrest in human PC3MLN4 cells assessed as accumulation at G2/M phase at 1 uM after 24 hrs by propidium iodide staining based flow cytometry; assay type: functional
Summary of the method: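 PC3MLN4 cells seeded 3 X 10^5/well, next day treated 24 hr at 1 µM, nocodazole 1 µM as control. Floating and adherent cells pooled, fixed in cold 70% ethanol 30 min, then PI plus RNase A for 30 min. 15 X 10^3 cells acquired by FACS. G1/S/G2 fractions from Dean-Jett-Fox fit.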

[18] = species on record: Homo sapiens; test: Disruption of microtubule dynamics in human PC3MLN4 cells at 1 uM after 48 hrs by immunofluorescence microscopic method; assay type: cell-based
Summary of the method: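 PC3MLN4 cells on coverslips were treated 48 hr at 1 µM. They were fixed in 4% PFA 15 min and permeabilized in 0.2% Triton X-100 8 min. Blocking was 2% goat serum/2% BSA 1 hr. Anti-α-tubulin 1:200 for 1 hr was followed by Alexa Fluor 488 secondary 1:400 for 45 min, with DAPI 500 nM counterstain and imaging at 100X and 200X.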

[19] = Antitumor activity against human PC3MLN4 cells xenografted in nude mouse assessed as reduction in tumor volume at 30 mg/kg, ip administered every other day 3 times per week for 2 weeks; assay type: functional
Summary of the method: (§3)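 PC3MLN4 cells (1 X 10^6) in growth factor reduced Matrigel/HBSS injected subcutaneously between the scapulae of athymic nude mice. Dosing began day 13 at tumor volume about 35 mm3. Randomized groups of 4-5 mice got 30 mg/kg IP in 5% DMSO/HBSS, or vehicle alone. Tumor (calipers) and body weight measured on dosing days and 3 days after last dose. Mean ± SEM, t-test.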

[20] = species on record: Homo sapiens; test: Upregulation of Cyclin-B1 protein expression in human PC3MLN4 cells at 1 uM after 24 hrs by Western blot method; assay type: functional, cell-based
Summary of the method: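 PC3MLN4 cells were treated 24 hr and lysed in 50 mM Tris pH 7.5, 150 mM NaCl, 10 mM NaF, 0.5% NP40 with protease inhibitors. Equal protein (BCA) was run on SDS-PAGE and transferred to nitrocellulose, then blocked in 5% milk/TBST. Blots were probed for cyclin B1 with GAPDH as loading control, using HRP secondary and ECL.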

[21] = system: Mus musculus; test: Toxicity in nude mouse xenografted with human PC3MLN4 cells assessed as reduction in body weight at 30 mg/kg, ip administered every other day 3 times per week for 2 weeks measured 3 times per week during compound dosing relative to control; assay type: organism-based; parameters: scale not given: the % may be the effect or the level left; conditions: in vivo, 336 h; summary of the method: as §3

Row | Compound | viability at 10 µM [4] [%] | viability at 1 µM [5] [%] | viability at 10 µM [6] [%] | viability at 1 µM [7] [%] | viability at 10 µM [8] [%] | viability at 1 µM [9] [%] | other results
1 | CCCSc1ccc2[nH]c(NC(=O)OC)nc2c1 [ALBENDAZOLE] |  |  |  |  |  |  | EC50 [1]: 580 nM; EC50 [2]: 1150 nM; Ratio EC50 [3]: 2
2 | O=C(Nc1nc2cc(C(=O)c3ccccc3)ccc2[nH]1)OC1COC1 | 66.8 | 70.6 | 65.5 | 90.9 | 62 | 68 | 
3 | CN(C)CCCOC(=O)Nc1nc2cc(C(=O)c3ccc(F)cc3)ccc2[nH]1 | 91 | 87.3 | 86.5 | 105 | 88.1 | 85.4 | 
4 | COC(=O)Nc1nc2cc(Oc3cccc(N4CCN(C)CC4)n3)ccc2[nH]1 | 74 | 83 | 52.1 | 98.1 | 72.6 | 87.8 | 
5 | O=C(Nc1nc2cc(Sc3ccccc3)ccc2[nH]1)OC1COC1 | 79.1 | 80.2 | 87.8 | 107 | 74.8 | 75 | 
6 | COC(=O)Nc1nc2cc(C(=O)c3ccccc3)ccc2[nH]1 [MEBENDAZOLE] | 24.9 | 53.9 | 35.8 | 63.4 | 50.8 | 61.5 | EC50 [1]: 700 nM; EC50 [2]: 1210 nM; EC50 [10]: 3500 nM; EC50 [11]: 1100 nM; EC50 [12]: 900 nM; EC50 [13]: 1100 nM; EC50 [14]: 500 nM; EC50 [15]: 500 nM; EC50 [16]: 1700 nM; Activity [17]: inactive; Activity [18]: Active; T/C [19]: 0.31
7 | CCCSc1ccc2[nH]c(NC(=O)OCCN(C)C)nc2c1 | 42.8 | 92.7 | 37.9 | 82.5 | 51.8 | 75.5 | 
8 | CCCSc1ccc2[nH]c(NC(=O)OCCCN(C)C)nc2c1 | 88.6 | 86.7 | 78.2 | 95.5 | 89.9 | 83.8 | 
9 | COC(=O)Nc1nc2cc(Oc3cccc(N4CCN(C)CC4)c3)ccc2[nH]1 | 33.4 | 86.3 | 32.2 | 73.1 | 47.5 | 77 | 
10 | CN(C)CCOC(=O)Nc1nc2cc(C(=O)c3ccccc3)ccc2[nH]1 | 98.8 | 101 | 92.6 | 97.3 | 89.6 | 94.4 | 
11 | CN(C)CCOC(=O)Nc1nc2cc(C(=O)c3ccc(F)cc3)ccc2[nH]1 | 97.2 | 84.6 | 90.9 | 91.2 | 80.4 | 89.4 | 
12 | CCCSc1ccc2[nH]c(NC(=O)OC3COC3)nc2c1 | 83.8 | 88.3 | 84.5 | 95.2 | 79.2 | 73.2 | 
13 | COC(=O)Nc1nc2cc(C(=O)c3ccccc3N(C)C3COC3)ccc2[nH]1 | 38.4 | 100 | 54.8 | 101 | 46.8 | 99 | 
14 | COC(=O)Nc1nc2cc(C(=O)c3cccs3)ccc2[nH]1 |  |  |  |  |  |  | Activity [20]: Active; Activity [18]: Active
15 | COC(=O)Nc1nc2cc(Sc3ccccc3)ccc2[nH]1 [FENBENDAZOLE] |  |  |  |  |  |  | EC50 [1]: 910 nM; EC50 [2]: 2600 nM; Ratio EC50 [3]: 2
16 | CN(C)CCOC(=O)Nc1nc2cc(Sc3ccccc3)ccc2[nH]1 | 36.6 | 98.1 | 35 | 88.9 | 39.2 | 91.8 | 
17 | COC(=O)Nc1nc2ccc(C(=O)c3ccccc3)cc2[nH]1 [MEBENDAZOLE] |  |  |  |  |  |  | Activity [21]: 5%
18 | CC(=O)O[C@H]1C(=O)[C@@]2(C)[C@H]([C@H](OC(=O)c3ccccc3)[C@]3(O)C[C@H](OC(=O)[C@H](O)[C@@H](NC(=O)c4ccccc4)c4ccccc4)C(C)=C1C3(C)C)[C@]1(OC(C)=O)CO[C@@H]1C[C@@H]2O [PACLITAXEL] |  |  |  |  |  |  | EC50 [16]: 10300 nM
19 | COC(=O)Nc1nc2cc(C(=O)c3ccc(F)cc3)ccc2[nH]1 [FLUBENDAZOLE] |  |  |  |  |  |  | EC50 [1]: 670 nM; EC50 [2]: 1430 nM; Ratio EC50 [3]: 2
20 | CCCSc1ccc2[nH]c(NC(=O)OCC3(C)COC3)nc2c1 | 89.7 | 87.6 | 79.2 | 87.2 | 87.6 | 83.1 | 
